According to ChEMBL document CHEMBL1136929 (J Med Chem, 2009):
pIC50, pKi: −log10 of the molar value. Active and inactive are the calls of the source. The rule behind the calls is not given here.

Legend:
Cannabinoid receptor 2 = Cannabinoid receptor 2 (Homo sapiens, UniProt P34972); assay: Displacement of [3H]CP-55940 from human recombinant CB2 receptor expressed in HEK293 cells; format: cell-based
Cannabinoid receptor 1 = Cannabinoid receptor 1 (Homo sapiens, UniProt P21554); assay: Displacement of [3H]CP-55940 from human recombinant CB1 receptor expressed in HEK293 cells; format: cell-based
Cannabinoid receptor 1, sequence (P21554 whole entry): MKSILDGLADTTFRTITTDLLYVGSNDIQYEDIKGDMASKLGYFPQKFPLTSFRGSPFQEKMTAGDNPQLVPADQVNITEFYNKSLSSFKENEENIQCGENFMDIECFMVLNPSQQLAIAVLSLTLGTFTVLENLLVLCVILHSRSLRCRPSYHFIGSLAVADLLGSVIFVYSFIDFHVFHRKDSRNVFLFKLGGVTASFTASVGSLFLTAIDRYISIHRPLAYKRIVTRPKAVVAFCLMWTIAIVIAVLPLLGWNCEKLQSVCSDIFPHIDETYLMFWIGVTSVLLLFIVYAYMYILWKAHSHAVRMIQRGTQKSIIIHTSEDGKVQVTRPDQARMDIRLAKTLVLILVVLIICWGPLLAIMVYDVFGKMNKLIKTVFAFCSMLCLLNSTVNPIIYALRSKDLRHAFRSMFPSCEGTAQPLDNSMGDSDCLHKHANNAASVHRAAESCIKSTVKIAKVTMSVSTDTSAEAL

[1] = Cytotoxicity against human U87MG cells at 10 uM after 48 hrs by WST1 assay; format: functional, U-87MG ATCC
Outline: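 U87MG cells (4 × 10³ per well) in serum-free medium, attached 24 h, then exposed to compound at 10 µM for 48 h (DMSO stock diluted in medium). Viability inhibition by WST-1 (60 min, 37 °C, A450) compared with solvent-treated controls.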

Jurkat [2] = assay: Cytotoxicity against human Jurkat cells after 48 hrs by WST1 assay; format: functional, cell-based
Outline: (§1)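 Jurkat (2 × 10⁴ per well, 2 h settling) or U87MG (4 × 10³ per well, 24 h attachment) cells in serum-free medium. Exposed to compound (0.1-10 µM; DMSO stocks diluted in medium) for 48 h. Viability read by WST-1 (60 min, 37 °C, A450) against solvent controls, blank-subtracted. IC50 is the concentration giving 50% of control absorbance. Three experiments in triplicate.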

[3] = Cytotoxicity against human U87MG cells after 48 hrs by WST1 assay; format: functional, cell-based; conditions: u-87mg atcc; outline: as §1
Jurkat [4] = assay: Cytotoxicity against human Jurkat cells at 10 uM after 48 hrs by WST1 assay in presence of AM630; format: functional, cell-based
Outline: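 Jurkat cells (2 × 10⁴ per well) in serum-free medium, after 2 h, exposed to compound (10 µM) together with CB2 antagonist AM630 (1 µM) for 48 h. Viability by WST-1 (60 min, 37 °C, A450) against solvent controls. Two experiments in triplicate.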

Cannabinoid receptor 2, sequence (P34972 whole entry): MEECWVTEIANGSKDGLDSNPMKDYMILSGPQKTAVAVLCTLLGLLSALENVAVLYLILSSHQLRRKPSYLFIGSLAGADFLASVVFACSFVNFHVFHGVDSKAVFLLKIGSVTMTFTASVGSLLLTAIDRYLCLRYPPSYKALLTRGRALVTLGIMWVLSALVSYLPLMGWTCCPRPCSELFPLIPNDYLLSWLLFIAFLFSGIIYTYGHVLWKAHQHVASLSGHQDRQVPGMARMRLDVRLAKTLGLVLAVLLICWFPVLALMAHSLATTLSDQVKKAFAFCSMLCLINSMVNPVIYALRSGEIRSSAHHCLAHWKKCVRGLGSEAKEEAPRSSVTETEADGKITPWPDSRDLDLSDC

Compound	pKi (Cannabinoid receptor 2)	pKi (Cannabinoid receptor 1)	other results
CCCC(C)(C)c1ccc2c(c1)OC(C)(C)[C@@H]1CC=C(C)C[C@@H]21	8.52		
C[C@H]1CC[C@H](NC(=O)c2cc3cccnc3n(Cc3ccc(F)cc3)c2=O)CC1	8.05	6.52	
O=C(NC1CCCCCC1)c1cc2cccnc2n(CCN2CCOCC2)c1=O	8.52	7.74	
C[C@H]1CC[C@H](NC(=O)c2cc3cccnc3n(Cc3ccccc3)c2=O)CC1	7.40	5.28	
O=C(NC1CCCCC1)c1cc2cccnc2n(Cc2ccccc2)c1=O	7.51	6.25	
C[C@H]1CC[C@@H](NC(=O)c2cc3cccnc3n(Cc3ccccc3)c2=O)CC1	8.24	5.82	
O=C(NCCc1ccc(F)cc1)c1cc2cccnc2n(Cc2ccccc2)c1=O	7.16	5.16	
O=C(NC1CCCCC1)c1cc2cccnc2n(CCN2CCOCC2)c1=O	8.10	6.25	
CCCn1c(C)c(C(=O)c2cccc3ccccc23)c2ccccc21			Activity [1]: 20%; pIC50 (Jurkat [2]): 5.02; IC50 [3]: Not Active
CC1CCC(NC(=O)c2cc3cccnc3n(Cc3ccc(F)cc3)c2=O)CC1 (centres undefined)	9.05	6.70	
CC1CCC(NC(=O)c2cc3cccnc3n(CCN3CCOCC3)c2=O)CC1 (centres undefined)	8.72	6.00	
O=C(NC1CCCCC1)c1cc2cccnc2n(Cc2ccc(F)cc2)c1=O	8.66	7.25	
CC1CCC(NC(=O)c2cc3cccnc3n(Cc3ccccc3)c2=O)CC1 (centres undefined)	8.11	5.80	Activity [1]: 20%; Activity (Jurkat [2]): Dose-dependent effect; pIC50 (Jurkat [2]): 5.22; IC50 [3]: Not Active
CCCCn1c(=O)c(C(=O)NC2CCCCC2)cc2cccnc21	7.15	5.25	
O=C(NC1CCCCCC1)c1cc2cccnc2n(Cc2ccccc2)c1=O	7.66	6.02	
COc1ccc(C(=O)c2c(C)n(CCN3CCOCC3)c3cc(I)ccc23)cc1			Activity (Jurkat [4]): inactive
O=C(NC1CCCCCC1)c1cc2cccnc2n(Cc2ccc(F)cc2)c1=O	9.15	8.02	
C[C@H]1CC[C@@H](NC(=O)c2cc3cccnc3n(Cc3ccc(F)cc3)c2=O)CC1	9.15	6.70	
